Source: the array DNA melting data of Ke et al. (doi:10.1101/2024.01.08.574731)

Columns and labels:
[1] = folding enthalpy; higher = less favourable; fluorescence melt of hairpins on a sequencing array, two-state fit; details: sodium 0.088 M
Method in brief: (§1)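 Folding enthalpy and melting temperature come from bootstrapped two-state fits to Cy3 fluorescence of library hairpins carrying annealed Cy3 and quencher oligos on a sequenced MiSeq flow cell. Imaging was done in 50 mM Na-HEPES pH 8.0, 25 mM NaCl, stepping by 2.5 °C up to 60 °C, and signals were normalised to pre-quench Cy3 and to control constructs. Results of four replicates were combined by inverse variance, and fitted temperatures were raised by 9.35 °C to match UV melts.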

[2] = melting temperature; fluorescence melt of hairpins on a sequencing array, two-state fit, raised by 9.35 °C to match UV melts; details: sodium 0.088 M
Method in brief: as §1

Row | Sequence | folding enthalpy [1] | Tm [2]
1 | GCTTGCGAAAGCAAGAGC ((((((....)))..))) | -12.3 kcal/mol | 56.3 °C
2 | CGCTATCGGAAACGAGCG (((..(((....)))))) | -27.1 kcal/mol | 41.8 °C
3 | GAGCCGGGAAACCAGCTC ((((.((....)).)))) | -37.8 kcal/mol | 48 °C
4 | GATCAGGTCCTGATC ((((((...)))))) | -35.2 kcal/mol | 51.9 °C
5 | GATCGTATCACGATC ((((((...)))))) | -37.6 kcal/mol | 58.4 °C
6 | GCGCGCGAAAGCGATCGC ((((((....)))..))) | -18.5 kcal/mol | 52.8 °C
7 | CGCAATCGGAAACGAGCG (((..(((....)))))) | -25.4 kcal/mol | 42.4 °C
8 | GTCACAGGAAACTGTGGC (.(((((....))))).) | -32.8 kcal/mol | 52.5 °C
9 | GATCGACTAATCGATC ((((((....)))))) | -30.3 kcal/mol | 49.9 °C
10 | GTGTTAACGAAAGTTCAC (((..(((....)))))) | -12.5 kcal/mol | 34.9 °C
11 | GATCATAAGCATGATC ((((((....)))))) | -31.5 kcal/mol | 46.5 °C
12 | GCCCCAGGAAACCGGGGC (((((.(....).))))) | -41.2 kcal/mol | 59.3 °C
13 | GCCAAGTCGAAAGACGGC (((..(((....)))))) | -25.6 kcal/mol | 52.7 °C
14 | GATCCTGCAAAGGATC ((((((....)))))) | -34.6 kcal/mol | 61.3 °C
15 | GATCATTTCTATGATC ((((((....)))))) | -41.4 kcal/mol | 48.6 °C
16 | GCAGGGCGAAAGCACCGC ((.(.((....)).).)) | -16 kcal/mol | 57.7 °C
17 | GTCATTGGAAACAATGAC (((((((....))))))) | -41.8 kcal/mol | 58.3 °C
18 | GCCTAGGGAAACCTAAGC ((.((((....)))).)) | -14.7 kcal/mol | 31.6 °C
19 | GTAGCCGGAAACGGCCAC ((.((((....)))).)) | -10.2 kcal/mol | 39.5 °C
20 | GCTTCGCGAAAGCGCTGC ((..(((....)))..)) | -22.9 kcal/mol | 41.4 °C
21 | CCAAGGAAACTTGG (((((....))))) | -20.3 kcal/mol | 46 °C
22 | GGATGACCGAAAGGTTCC (((..(((....)))))) | -10.9 kcal/mol | 34.2 °C
23 | GGTCATCGAAAGATTACC (((.(((....))).))) | -34.3 kcal/mol | 42.6 °C

Row | Sequence | folding enthalpy [1] | Tm [2]
24 | GATCGTATAACGATC ((((((...)))))) | -47.3 kcal/mol | 55.7 °C
25 | GTAACGGGAAACTGTTGC (.(((.(....).))).) | -22.8 kcal/mol | 32.9 °C
26 | GTGACAGGAAACTGCCAC (((.(((....))).))) | -33 kcal/mol | 46.8 °C
27 | GATTACCGAAAGGTATC (((.(((....)))))) | -14.4 kcal/mol | 36.1 °C
28 | GCGGAAGCCCGC ((((....)))) | -14 kcal/mol | 57.3 °C
29 | GGAACAGGAAACCGTTCC (((((.(....).))))) | -31.7 kcal/mol | 45.5 °C
30 | GAAGCCGGAAACGGCCTC ((.((((....)))).)) | -10 kcal/mol | 39.2 °C
31 | GTTCCCGAAAGGGGCAAC ((((((....)))..))) | -9.18 kcal/mol | 30.2 °C
32 | GATCATGAGATGATC ((((((...)))))) | -32.5 kcal/mol | 43.4 °C
33 | GTCGCCGAAAGGCGGGAC ((((((....)))..))) | -6.81 kcal/mol | 41 °C
34 | GATCTCATGGAGATC ((((((...)))))) | -33.9 kcal/mol | 54 °C
35 | GGTTGACGAAAGTCACC (((.(((....)))))) | -19.8 kcal/mol | 53.5 °C
36 | GGTGTCGGAAACGGCATC (.((.((....)).)).) | -26.1 kcal/mol | 44.4 °C
37 | GCAAAACGAAAGTTCTGC (((.(((....))).))) | -27.8 kcal/mol | 40.7 °C
38 | GTCTAACGAAAGTTCGAC (((.(((....))).))) | -28.3 kcal/mol | 43.2 °C
39 | GCAAATCGAAAGATATGC (((.(((....))).))) | -29.4 kcal/mol | 45.1 °C
40 | GTAGTTGGAAACAGTTAC (((..((....))..))) | -9.43 kcal/mol | 28.7 °C
41 | GCGGCGCGAAAGCACTGC ((.(.((....)).).)) | -29 kcal/mol | 54.6 °C
42 | GGCCAATCGAAAGATGCC (((..(((....)))))) | -23.9 kcal/mol | 42.9 °C
43 | GATGGCCCGAAAGGGATC (((..(((....)))))) | -11 kcal/mol | 34.3 °C
44 | GATCCCCTGAGGGATC ((((((....)))))) | -31.8 kcal/mol | 61.9 °C
45 | GACACAGAAATGTGTC ((((((....)))))) | -28.5 kcal/mol | 56.5 °C
46 | GCTCTGCGAAAGCAAAGC (((.(((....))).))) | -29.9 kcal/mol | 46.1 °C

Row | Sequence | folding enthalpy [1] | Tm [2]
47 | GCTCTCCGAAAGGAAGC (((.(((....)))))) | -25.8 kcal/mol | 47.8 °C
48 | GAGTGAGGAAACTTGCTC (((..((....))..))) | -12.9 kcal/mol | 37.5 °C
49 | GGGCCCGCGAAAGCGCCC (((..(((....)))))) | -15.6 kcal/mol | 55.8 °C
50 | GCAAAGCGAAAGCGTTGC ((((.((....)).)))) | -26.3 kcal/mol | 65 °C
51 | GTCGTGGGAAACCACGGC (.(((((....))))).) | -40.4 kcal/mol | 59.9 °C
52 | GAGGTAGGAAACCACCTC (((((.(....).))))) | -31 kcal/mol | 42.2 °C
53 | GATCTTTTATAAGATC ((((((....)))))) | -34.5 kcal/mol | 44.1 °C
54 | GCCATTGGAAACGATGGC (((((.(....).))))) | -45.8 kcal/mol | 54.1 °C
55 | GCAGTTGGAAACAGTTGC (((..((....))..))) | -13.8 kcal/mol | 29.7 °C
56 | CGTCCCGGAAACGGCACG (((.(((....))).))) | -23.7 kcal/mol | 39.9 °C
57 | GTGTTAGCGAAAGCTCAC (((..(((....)))))) | -21.9 kcal/mol | 44.2 °C
58 | GCCTTACGAAAGTAGGC (((.(((....)))))) | -29.1 kcal/mol | 54.2 °C
59 | GATCTATCCTTAGATC ((((((....)))))) | -34.1 kcal/mol | 44.4 °C
60 | GTGCTCGAAAGAGTACAC ((((((....)))..))) | -14.3 kcal/mol | 49.7 °C
61 | GGGCGCGAAAGCGCTCCC ((((((....)))..))) | -9.05 kcal/mol | 53.6 °C
62 | GATCCGAAGCCGGATC ((((((....)))))) | -39.6 kcal/mol | 55.4 °C
63 | GCATAGGAAACTATGC ((((((....)))))) | -35.4 kcal/mol | 53.7 °C
64 | GCTGCGCGAAAGCATAGC (((..((....))..))) | -18.2 kcal/mol | 46.5 °C
65 | GGATGTGGAAACATATCC ((((.((....)).)))) | -28.7 kcal/mol | 44.9 °C
66 | GATCACCGACGTGATC ((((((....)))))) | -32.5 kcal/mol | 54.5 °C
67 | GATCAAGCTTTTGATC ((((((....)))))) | -34.8 kcal/mol | 44.5 °C
68 | GTTATTCGAAAGAAAAAC (((.(((....))).))) | -19.6 kcal/mol | 29.9 °C
69 | CGCAACGGAAACGTCGCG (((.(((....))).))) | -42.6 kcal/mol | 52.1 °C

Row | Sequence | folding enthalpy [1] | Tm [2]
70 | GATCAGTTCTCTGATC ((((((....)))))) | -42.1 kcal/mol | 52.1 °C
71 | CGGTACCGGAAACGGCCG (((..(((....)))))) | -20.8 kcal/mol | 40.9 °C
72 | GATTTCGCGAAAGCGATC (((..(((....)))))) | -5.88 kcal/mol | 17.8 °C
73 | GCTCAGTCGAAAGACAGC (((..(((....)))))) | -15.3 kcal/mol | 37.3 °C
74 | GGCCTCGAAAGAGAGGCC ((((((....)))..))) | -29.1 kcal/mol | 66.9 °C
75 | GATCCCGAAAGGGGATC ((((((....))).))) | -31.4 kcal/mol | 57.8 °C
76 | GCCGGTGCGAAAGCAGGC (((..(((....)))))) | -17.1 kcal/mol | 56.8 °C
77 | GATCCACGTTTGGATC ((((((....)))))) | -34.6 kcal/mol | 50.5 °C
78 | GATCTGCCAGCAGATC ((((((....)))))) | -38.6 kcal/mol | 57.7 °C
79 | GTATGGCCGAAAGGCTAC (((..(((....)))))) | -7.75 kcal/mol | 30 °C
80 | GCTGCGCGAAAGCGGTGC ((..(((....)))..)) | -19.6 kcal/mol | 55.1 °C
81 | GCTGCGCGAAAGCCAAGC (((..((....))..))) | -18.9 kcal/mol | 48.9 °C
82 | GGACCCGGAAACGGGCCC ((.((((....)))).)) | -19.2 kcal/mol | 59.6 °C
83 | GGTCCTCCGAAAGGAACC (((..(((....)))))) | -13 kcal/mol | 32.9 °C
84 | GTATACGAAAGTAACTAC ((((((....)))..))) | -19.9 kcal/mol | 26.4 °C
85 | GGAAATGAAAATTTCC ((((((....)))))) | -29.2 kcal/mol | 48.8 °C
86 | GATACAGGAAACCGTATC (((((.(....).))))) | -29.6 kcal/mol | 36.5 °C
87 | GTCCCAGAAATGGGAC ((((((....)))))) | -33.7 kcal/mol | 64.3 °C
88 | GGCTGCCCGAAAGGGGCC (((..(((....)))))) | -13.7 kcal/mol | 47.6 °C
89 | GAATCCGAAAGGATCTTC ((((((....)))..))) | -24.5 kcal/mol | 51.3 °C
90 | GGACAGCGAAAGCTTCC (((.(((....)))))) | -20.9 kcal/mol | 43.5 °C
91 | GATCCACCGATGGATC ((((((....)))))) | -36.7 kcal/mol | 49.2 °C
92 | GATCACGGTGTGATC ((((((...)))))) | -30.5 kcal/mol | 61.3 °C
